Screens deposited in PubChem BioAssay by several laboratories.
LEDGF integ inh: blockers of LEDGF/p75-dependent integrase strand transfer – biochemical, TR-FRET, high throughput, primary screen; TR-FRET IN-LEDGF/p75 DNA integration, Eu/Cy5; 370,000 tested, 0.64% active; inhibition, % at 3.7 µM;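 active means inhibition above the screen-wide mean plus 3 SD, cut at about 13% in these data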;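 further: signal is the Cy5 over europium emission ratio at 671 and 618 nm; 0% = plate median of compound wells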
CSN inh: inhibitors of CSN-mediated cullin deneddylation, primary screen, biochemical, fluorescence polarization, uHTS; Purified CSN, SCF-Nedd8-OG deneddylation; inhibition, % at 12.5 µM; 360,000 tested, 0.38% active;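 active means pattern-corrected inhibition above about 35%, with an unprinted fluorescence ratio check between 0.5 and 1.5, limit read from the data, passing the limit was not always enough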;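 further: 0% = enzyme with substrate and 100% = substrate without enzyme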
Target sequence (Q92905 whole entry, looked up, one chain of several): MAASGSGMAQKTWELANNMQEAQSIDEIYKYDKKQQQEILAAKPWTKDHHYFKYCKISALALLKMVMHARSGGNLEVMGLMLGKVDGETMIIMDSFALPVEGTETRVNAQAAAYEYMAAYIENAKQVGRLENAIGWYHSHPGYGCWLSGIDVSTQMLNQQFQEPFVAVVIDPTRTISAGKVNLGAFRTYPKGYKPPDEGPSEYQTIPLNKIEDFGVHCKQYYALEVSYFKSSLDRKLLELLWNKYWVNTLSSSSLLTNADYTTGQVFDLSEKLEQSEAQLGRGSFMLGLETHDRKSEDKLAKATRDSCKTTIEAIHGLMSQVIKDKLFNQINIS
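Assay system: purified human Csn5 enzyme expressed in HEK293T cells; Input: 0.24 nM Csn5 enzyme, final concentration; Reagent: 10 nM SCFSkp2-Nedd8OG; Compound dosing: 12.5 µM single point; Times: reaction 90 min, room temperature; Technique: fluorescence polarization readout.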
rCAG binder: binders of r(CAG) RNA repeats, primary screen, biochemical, fluorescence. 370,000 tested, 1.3% active. inhibition, % at 3 µM. r(CAG) RNA repeat, TO-PRO-1 dye displacement fluorescence. AID 651821, 2012;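 active means inhibition above the plate cutoff, the mean of all test compounds on that plate plus 3 SD, cut at about 35% in these data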;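 further: 0% = DMSO alone and 100% = 100 µM mitoxantrone as full dye displacement; higher means more dye released from RNA so lower well fluorescence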
MBD2 inh: inhibitors of MBD2 binding to methylated DNA, primary screen, biochemical, TR-FRET, DNA-binding domain, human. Methyl-CpG-binding domain protein 2 (Homo sapiens), Q9UBB5. inhibition, % at 4.4 µM. 370,000 tested, 0.31% active. MBD2 binding to methylated oligonucleotide. AID 686964, 2013; in the data active means inhibition above about 13%
UHRF1 MBD2 ctr: UHRF1 methylated DNA binding inhibitors, primary screen, counter-screen for MBD2 inhibitor project, biochemical, TR-FRET, human UHRF1, single concentration. UHRF1 binding to methylated oligo. inhibition, % at 4.4 µM. 370,000 tested, 0.75% active; in the data active means inhibition above about 21%;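 further: UHRF1 SRA domain binding a hemimethylated CpG hairpin DNA probe; 0% = median of test compound wells and 100% = reference inhibitor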
ATG4B inh: ATG4B protease inhibitors, primary screen, biochemical, fluorescence, uHTS; Cysteine protease ATG4B (Homo sapiens), Q9Y4P1; ATG4B cleavage of LC3-PLA2, NBD-HPC fluorescence, 1 h; inhibition, % at 8.33 µM; 340,000 tested, 0.51% active; AID 504462, 2011; in the data active means inhibition above about 40%
Target sequence (Q9Y4P1 whole entry, looked up): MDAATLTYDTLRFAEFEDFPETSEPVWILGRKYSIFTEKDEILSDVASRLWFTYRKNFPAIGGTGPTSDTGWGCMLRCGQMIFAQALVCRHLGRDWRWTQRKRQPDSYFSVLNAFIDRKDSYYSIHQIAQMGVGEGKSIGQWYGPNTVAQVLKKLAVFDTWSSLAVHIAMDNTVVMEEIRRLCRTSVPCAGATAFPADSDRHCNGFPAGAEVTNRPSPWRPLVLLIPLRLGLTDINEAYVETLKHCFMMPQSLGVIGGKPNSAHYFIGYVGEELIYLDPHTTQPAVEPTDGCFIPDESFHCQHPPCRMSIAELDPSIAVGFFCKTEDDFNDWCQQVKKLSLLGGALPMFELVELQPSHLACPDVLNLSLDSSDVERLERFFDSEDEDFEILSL
rCAG binder conf: small molecules binding CAG repeat RNA – biochemical, fluorescence, confirmation; shares compounds with rCAG binder; r(CAG) RNA repeat, TO-PRO-1 dye displacement fluorescence; inhibition, % at 3 µM; 4,300 tested, 70% active; AID 652065, 2013;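 active means inhibition above a per-plate cutoff, the mean inhibition of sample wells plus 3 SD, cut at about 35% in these data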;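 further: loss of TO-PRO-1 fluorescence as compound displaces dye from 1x1 AA loop RNA; 0% = DMSO only wells and 100% = 100 µM mitoxantrone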
DNA CAG counter: displacement of TO-PRO-1 from CAG DNA duplex, counter-screen for rCAG RNA repeat binder project, biochemical, fluorescence, TO-PRO-1 dye, d(CAG) DNA oligo; 4,300 tested, 94% active; shares compounds with rCAG binder; inhibition, % at 3 µM; d(CAG) DNA oligo TO-PRO-1 dye displacement; AID 652068, 2013;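 active means inhibition above its plate's cutoff, the mean test-well inhibition plus 3 SD, cut at about 4.8% in these data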;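 further: 0% = DNA dye mix with DMSO and 100% = 100 µM mitoxantrone; hits displace the dye from DNA and so lower well fluorescence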
* hit, by the source's call; / = not tested or not shown. A selection: hits, their analogues and other compounds. The true share with any hit is near 3.1%.

SMILES | LEDGF integ inh | CSN inh | rCAG binder | MBD2 inh | UHRF1 MBD2 ctr | ATG4B inh | rCAG binder conf | DNA CAG counter
O=C1CS(=O)(=O)N(Cc2ccc(F)cc2)c2ccccc21 | 1 | -3 | 41* | 2 | -4 | / | 7 | 4.5*
CCn1nc(NS(=O)(=O)c2ccccc2[N+](=O)[O-])c2cc3cccc(C)c3nc21 | -2 | 1 | 74* | -1 | -2 | -1 | 54* | 21*
COC(=O)C[C@H]1CC[C@@H]2[C@@H](COc3ccc(NS(=O)(=O)c4ccccc4Cl)cc3C(=O)N2C)O1 | 0 | / | 7 | 2 | -1 | / | / | /
CC(C)(C)c1ccc(CC(=O)N2CCC2(C)C(=O)NS(=O)(=O)c2ccc(Cl)cc2)cc1 (stereo unspecified) | -1 | -3 | 37* | -1 | -1 | / | 52* | 17*
CC(C)c1ccc(/C=C/c2[nH]c(=O)[nH]c(=O)c2[N+](=O)[O-])cc1 | 1 | 17 | 40* | 5 | 0 | -4 | 24 | 4
Cc1ccc(S(=O)(=O)/N=C2/NC(=O)/C(=C\c3ccccc3)S2)cc1 | 3 | 5 | 83* | 1 | -2 | 16 | 76* | 36*
COC(=O)c1sc(N2C(=O)C(O)=C(C(=O)c3ccc(C)o3)C2c2cc(OC)ccc2OC)nc1C (stereo unspecified) | 0 | 5 | 44* | 0 | -4 | / | 60* | 18*
Cn1cccc1C(=O)N1CCN(S(=O)(=O)c2ccc(F)cc2)CC1 | -2 | / | 5 | 2 | -2 | / | / | /
Cc1ccc2c(c1)C1CS(=O)(=O)N(CCc3ccccc3)C(=O)N1C2 (stereo unspecified) | 2 | / | 8 | 2 | 3 | / | / | /
Cc1ccc(S(=O)(=O)N2[C@@H](c3ccc(Cl)c(Cl)c3)C(C(=O)O)=C[C@H]2CC2CCCC2)cc1 | 2 | 9 | 87* | -1 | -1 | 25 | 86* | 57*
NC(c1csc(NC(=O)Nc2ccccc2)n1)C1CCCCC1 (stereo unspecified) | 3 | -1 | 42* | 1 | 2 | / | 24 | 4.8*
COC(=O)[C@@]12CCCCC=C1N(CCc1ccc(Cl)cc1)C(=O)[C@H]2CC(=O)NCc1cccc2ccccc12 | -3 | / | 14 | 3 | -1 | / | / | /
O=C(Cn1nnc(-c2cc(C(F)(F)F)cc(C(F)(F)F)c2)n1)NNC(=S)Nc1ccc(Cl)cc1 | 4 | 2 | 66* | 2 | 3 | 6 | 53* | 21*
COC(=O)c1ccc(Cn2ccc3ccc(-c4ccc5ccn(C(=O)c6ccccc6)c5c4)cc32)cc1 | -2 | / | 13 | -2 | -1 | / | / | /
COc1ccc(N(C)S(=O)(=O)c2ccc(Cl)c(C(=O)NNC(=O)c3ccccc3O)c2)cc1 | -7 | 0 | 40* | 1 | -3 | 5 | 30 | 10*
Cc1ccccc1CN1CCCCC(NC(=O)c2ccccc2C(F)(F)F)C1=O (stereo unspecified) | -1 | / | 0 | -1 | 0 | / | / | /
Cc1ccccc1Cn1cc(CN2[C@@H](Cc3ccccc3)COc3cc(Br)ccc3S2(=O)=O)nn1 | -1 | / | 9 | 2 | 2 | / | / | /
NC(=O)c1ccc(NS(=O)(=O)c2ccc(Br)s2)cc1 | 0 | 3 | 1 | 2 | 0 | 6 | / | /
O=C(Nc1ccc(S(=O)(=O)N2CCOCC2)cc1)c1cc(-c2ccccc2O)n[nH]1 | 1 | -1 | 35* | 3 | -1 | -19 | 24 | 7.9*
COc1cc(/C=C(/C#N)C(=O)Nc2ccccc2)c(Br)cc1OCc1ccc(C(=O)O)cc1 | 0 | 4 | 46* | 6 | 13 | -3 | 73* | 35*
O=C(CCCSc1ccc(Cl)cc1)Nc1cc(S(=O)(=O)N2CCOCC2)ccc1O | -4 | 1 | 40* | 3 | 0 | -64 | 49* | 16*
Cc1nn(-c2ccccc2)c(Cl)c1/C=N/NC(=O)c1ccccc1NS(=O)(=O)c1cccs1 | 1 | -4 | 76* | 1 | 1 | -10 | 80* | 45*
CC(C)C[C@H](NC1(C(=O)NC2CCCCC2)CCCCC1)C(=O)NCCc1c[nH]c2ccccc12 | 3 | / | / | 1 | 3 | / | / | /
CCN(c1ccccc1)S(=O)(=O)c1ccc(C(=O)Nc2nnc(C3CC3)o2)cc1 | -2 | 3 | 24 | 1 | -2 | -6 | / | /
COc1ccc(-n2c(SCC(=O)NNC(=S)Nc3ccccc3)nc3ccccc3c2=O)cc1 | -2 | / | 50* | 7 | -4 | / | 43* | 16*
SMILES | LEDGF integ inh | CSN inh | rCAG binder | MBD2 inh | UHRF1 MBD2 ctr | ATG4B inh | rCAG binder conf | DNA CAG counter
Cc1ccc(S(=O)(=O)NC(=O)C2(C)CCN2C(=O)Cc2ccc(C(C)(C)C)cc2)cc1 (stereo unspecified) | 1 | 3 | 43* | 0 | 1 | / | 30 | 7.2*
COC(=O)C[C@@H]1C[C@H]2c3cc(NC(=O)CC4CC4)ccc3O[C@H]2[C@@H](CO)O1 | -2 | 2 | 0 | 3 | 1 | / | / | /
Cc1ccc(-n2c(C)cc(C(=O)NS(=O)(=O)c3ccc(C)cc3)c2C)cc1 | 1 | -3 | 40* | 3 | 2 | 5 | 27 | 9.7*
COc1ccc(OC)c(NC(=O)CSc2nc3[nH]c(=O)cc(O)c3s2)c1 | 3 | 1 | 31 | -7 | -3 | -1 | / | /
Cc1ccc(CSc2nnc(-c3n[nH]c4c3CCC4)n2N)cc1 | -3 | / | 2 | 4 | 1 | / | / | /
O=C(O)/C(=C\c1cccc(C(F)(F)F)c1)c1ccc(S(=O)(=O)N2CCCC2)s1 | 3 | 1 | 36* | 3 | 0 | 0 | 26 | 5.5*
Cc1ccc2c(c1)N(CCCC(=O)NCc1cccs1)C(=O)CO2 | -2 | / | -1 | -1 | -1 | / | / | /
C[C@H]1CCCN1c1ccc2c(c1)OCCCN(C1CC1)S2(=O)=O | 2 | / | 0 | -1 | 6 | / | / | /
O=C(CSc1nc2ccccc2n1Cc1ccccc1Cl)N/N=C/c1ccccc1C(=O)O | 0 | -6 | 39* | 5 | 0 | -11 | 54* | 16*
CCC[C@H]1[C@@H](OC(=O)NCc2ccc(Cl)cc2)CC[C@@]23CCCN2C(=O)CCC[C@@H]13 | -1 | / | / | 4 | 0 | / | / | /
